≈ marks a conversion by molar mass, not a printed value.
Each molecule was assayed on HEp-2 (assay: Minimum toxic effect against HEp-2 cells.).
Type: functional, Homo sapiens
How it was run: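 Uninfected HEp-2 cells were exposed to 3-fold serial dilutions of compound in E-MEM with FCS, run alongside the CPE assay. Cell density was set to reach a monolayer in 1–2 days. Plates were fixed and stained at 3 days. MTC is the lowest concentration causing visible toxic effects.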

| Compound | MTC |
| --- | --- |
| O=c1[nH]c(=O)n([C@@H]2C[C@H](O)[C@@H](CO)O2)cc1CCBr | 330 µg/mL |
| O=c1[nH]c(=O)n([C@H]2C[C@H](O)[C@@H](CO)O2)cc1CCBr | 100 µg/mL |
| O=c1[nH]c(=O)n([C@H]2C[C@H](O)[C@@H](CO)O2)cc1CCCCl | 100 µg/mL |
| COC(=O)/C=C/c1cn([C@H]2C[C@H](O)[C@@H](CO)O2)c(=O)[nH]c1=O | 100 µg/mL |
| O=c1nc2c(cn1[C@H]1C[C@H](O)[C@@H](CO)O1)CCO2 | 330 µg/mL |

What follows are molecules tested on Human alphaherpesvirus 2 (assay: Minimum inhibitory concentration against HSV-2.).
Type: functional
How it was run: (§1)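 CPE-inhibition assay in HEp-2 cells. Compound was serially diluted 3-fold in E-MEM, then virus (HSV-1 Brand or HSV-2 K979) and a cell suspension in E-MEM plus 15% FCS were added together. Virus input gave 90–100% CPE in infected controls after 3 days. Plates were then fixed and stained, and CPE was scored.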

| Compound | MIC |
| --- | --- |
| O=c1[nH]c(=O)n([C@@H]2C[C@H](O)[C@@H](CO)O2)cc1CCBr | > 100 µg/mL |
| O=c1[nH]c(=O)n([C@H]2C[C@H](O)[C@@H](CO)O2)cc1CCBr | 100 µg/mL (≈ 298 µM) |
| O=c1[nH]c(=O)n([C@H]2C[C@H](O)[C@@H](CO)O2)cc1CCCCl | 30 µg/mL (≈ 98.4 µM) |
| COC(=O)/C=C/c1cn([C@H]2C[C@H](O)[C@@H](CO)O2)c(=O)[nH]c1=O | 30 µg/mL (≈ 96.1 µM) |
| O=c1nc2c(cn1[C@H]1C[C@H](O)[C@@H](CO)O1)CCO2 | > 100 µg/mL |

What follows are molecules tested on Human alphaherpesvirus 1 (assay: Minimum inhibitory concentration against HSV-1.).
Type: functional
How it was run: as §1

| Compound | MIC |
| --- | --- |
| O=c1[nH]c(=O)n([C@@H]2C[C@H](O)[C@@H](CO)O2)cc1CCBr | 3 µg/mL (≈ 8.95 µM) |
| O=c1[nH]c(=O)n([C@H]2C[C@H](O)[C@@H](CO)O2)cc1CCBr | 3 µg/mL (≈ 8.95 µM) |
| O=c1[nH]c(=O)n([C@H]2C[C@H](O)[C@@H](CO)O2)cc1CCCCl | 0.3 µg/mL (≈ 0.984 µM) |
| COC(=O)/C=C/c1cn([C@H]2C[C@H](O)[C@@H](CO)O2)c(=O)[nH]c1=O | 0.3 µg/mL (≈ 0.961 µM) |
| O=c1nc2c(cn1[C@H]1C[C@H](O)[C@@H](CO)O1)CCO2 | > 100 µg/mL |

Reference: ChEMBL document CHEMBL1122848, “5-(Haloalkyl)-2'-deoxyuridines: a novel type of potent antiviral nucleoside analogue” (1985)
